Source: ChEMBL document CHEMBL1821557, “Novel aryloxy azolyl chalcones with potent activity against Mycobacterium tuberculosis H37Rv” (Eur J Med Chem, 2011)
In brackets after ≈: the same amount, converted by molar mass.

Key:
[1] = tested on: Mycobacterium tuberculosis; experiment: Antitubercular activity against Mycobacterium tuberculosis H37Rv after 4 weeks by agar proportion method; format: functional; conditions: 672 h
How it was run: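 Agar proportion method on Middlebrook 7H10 agar slants with OADC; compounds in DMSO added at 0.1 mL per 1.9 mL medium. Inoculum was H37Rv grown on L–J medium and suspended in saline with 0.05% Tween-80, ~10^5 bacilli per tube. Incubated 37 °C for 4 weeks; MIC is the lowest concentration with no visible growth.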

[2] = (§1) Cytotoxicity against african green monkey Vero cells assessed as growth inhibition at 10 times MIC after 24 hrs by MTS assay; format: cell-based; conditions: chlorocebus sabaeus, Vero cells; read-out: GI
How it was run: (§2)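 Vero cells or mouse bone-marrow-derived macrophages plated at 20,000 cells/well and allowed to adhere overnight (37 °C, 5% CO2). Compounds added at several concentrations for 24 h, then MTS for 2 h, with OD read at 490 nm. IC50 is the concentration giving 50% viability loss; a compound counts as toxic if IC50 ≤10× MIC.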

Vero = experiment: as §1; format: cell-based; conditions: chlorocebus sabaeus, vero, 24 h; how it was run: as §2
[3] = Cytotoxicity against mouse BMDM cells assessed as growth inhibition at 10 times MIC after 24 hrs by MTS assay; format: cell-based; how it was run: as §2
[4] = tested on: Mycobacterium tuberculosis; experiment: Ex-vivo antitubercular activity against Mycobacterium tuberculosis H37Rv infected in mouse BMDM cells assessed as reduction in intracellular bacterial level after 4 days at 5 times MIC; format: functional; set-up: scale not given: the % may be the effect or the level left
[5] = tested on: Mycobacterium tuberculosis; experiment: Antitubercular activity against Mycobacterium tuberculosis H37Rv infected in Swiss mouse infected assessed as mouse survival at 100 mg/kg/day, po for 28 days measured on day 30 post infection; format: functional
How it was run: (§3)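 Outbred Swiss mice infected i.v. with H37Rv at 10^7 CFU/mouse, in groups of 6–8. Daily oral dosing for 28 days: test compounds at 100 mg/kg in peanut oil, or isoniazid at 25 mg/kg. Percent survivors and mean survival time were recorded on day 30 and day 40.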

[6] = tested on: Mycobacterium tuberculosis; experiment: Antitubercular activity against Mycobacterium tuberculosis H37Rv infected in Swiss mouse infected assessed as mean survival time of mouse at 100 mg/kg/day, po for 28 days measured on day 30 post infection; format: functional; how it was run: as §3
[7] = tested on: Mycobacterium tuberculosis; experiment: Antitubercular activity against Mycobacterium tuberculosis H37Rv infected in Swiss mouse infected assessed as mouse survival at 100 mg/kg/day, po for 28 days measured on day 40 post infection; format: functional; how it was run: as §3
[8] = tested on: Mycobacterium tuberculosis; experiment: Antitubercular activity against Mycobacterium tuberculosis H37Rv infected in Swiss mouse infected assessed as mean survival time of mouse survival at 100 mg/kg/day, po for 28 days measured on day 40 post infection; format: functional; how it was run: as §3
[9] = tested on: Mycobacterium tuberculosis; experiment: Antitubercular activity against Mycobacterium tuberculosis H37Rv infected in Swiss mouse assessed as inhibition of viable bacterial counts in lungs at 100 mg/kg, po for 28 days measured on day 30 post infection; format: functional
Mus musculus = experiment: Antitubercular activity against Mycobacterium tuberculosis H37Rv infected in Swiss mouse infected assessed as mouse survival at 25 mg/kg/day, po for 28 days measured on day 30 post infection; format: functional; how it was run: as §3
[10] = tested on: Mycobacterium tuberculosis; experiment: Antitubercular activity against Mycobacterium tuberculosis H37Rv infected in Swiss mouse infected assessed as mean survival time of mouse at 25 mg/kg/day, po for 28 days measured on day 30 post infection; format: functional; how it was run: as §3
[11] = tested on: Mycobacterium tuberculosis; experiment: Antitubercular activity against Mycobacterium tuberculosis H37Rv infected in Swiss mouse infected assessed as mouse survival at 25 mg/kg/day, po for 28 days measured on day 40 post infection; format: functional; how it was run: as §3
[12] = tested on: Mycobacterium tuberculosis; experiment: Antitubercular activity against Mycobacterium tuberculosis H37Rv infected in Swiss mouse assessed as inhibition of viable bacterial counts in lungs at 25 mg/kg, po for 28 days measured on day 30 post infection; format: functional
How it was run: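 Outbred Swiss mice infected i.v. with H37Rv at 10^7 CFU/mouse, in groups of 6–8. Test compounds were given orally at 100 mg/kg daily for 28 days in peanut oil; isoniazid at 25 mg/kg for 28 days. On day 30, serial dilutions of lung homogenate were plated on 7H11 agar and colonies counted after 3–4 weeks at 37 °C. Result is % inhibition of lung CFU versus untreated controls.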

Structure (SMILES): O=C(/C=C/c1ccc(OCc2ccc(Cl)cc2Cl)cc1)c1ccc(OCc2ccc(Cl)cc2Cl)cc1
- MIC [1]: > 25 µg/mL

Structure (SMILES): O=C(/C=C/c1ccc(OCc2cccc(Cl)c2)cc1)c1ccc(-n2ccnc2)cc1
- MIC [1]: 3.12 µg/mL (≈ 7.52 µM)
- inhibition at 24 h, 10 times MIC [2]: 50%

Structure (SMILES): O=C(/C=C/c1ccc(OCc2ccc(Cl)cc2Cl)cc1)c1ccc(-n2ccnc2)cc1
- MIC [1]: 3.12 µg/mL (≈ 6.94 µM)
- Activity (Vero): Non-toxic
- Activity [3]: Non-toxic
- Activity [4]: 99%
- survival at 100 mg/kg/day [5]: 100%
- MST [6]: 30 days
- survival at 100 mg/kg/day [7]: 83%
- MST [8]: 38.5 days
- inhibition in vivo at 100 mg/kg [9]: 13%

Structure (SMILES): O=C(/C=C/c1ccc(OCc2cc(Cl)ccc2Cl)cc1)c1ccc(-n2ccnc2)cc1
- MIC [1]: 12.5 µg/mL (≈ 27.8 µM)

Structure (SMILES): O=C(/C=C/c1ccc(OCc2ccc(F)cc2F)cc1)c1ccc(-n2ccnc2)cc1
- Activity [4]: <50%

Structure (SMILES): O=C(/C=C/c1ccc(OCc2cccc(Cl)c2)cc1)c1ccc(-n2cncn2)cc1
- MIC [1]: 12.5 µg/mL (≈ 30.1 µM)

Structure (SMILES): O=C(/C=C/c1ccc(OCc2ccc(Cl)cc2Cl)cc1)c1ccc(-n2cncn2)cc1
- MIC [1]: 25 µg/mL (≈ 55.5 µM)

Structure (SMILES): O=C(/C=C/c1ccc(OCc2cc(Cl)ccc2Cl)cc1)c1ccc(-n2cncn2)cc1
- MIC [1]: > 25 µg/mL

Structure (SMILES): O=C(/C=C/c1ccc(OCc2ccc(F)cc2F)cc1)c1ccc(-n2cncn2)cc1
- MIC [1]: 12.5 µg/mL (≈ 29.9 µM)

Structure (SMILES): O=C(/C=C/c1ccc(OCc2cc(F)ccc2F)cc1)c1ccc(-n2cncn2)cc1
- MIC [1]: > 25 µg/mL

Structure (SMILES): O=C(/C=C/c1ccc(Oc2ccc(C(F)(F)F)cc2[N+](=O)[O-])cc1)c1ccc(-n2ccnc2)cc1
- MIC [1]: 12.5 µg/mL (≈ 26.1 µM)

Structure (SMILES): O=C(/C=C/c1ccc(-n2ccnc2)cc1)c1ccc(OCc2cccc(Cl)c2)cc1
- MIC [1]: 6.25 µg/mL (≈ 15.1 µM)

Structure (SMILES): O=C(/C=C/c1ccc(-n2ccnc2)cc1)c1ccc(OCc2ccc(Cl)cc2Cl)cc1
- MIC [1]: 1.56 µg/mL (≈ 3.47 µM)
- Activity (Vero): Non-toxic
- Activity [3]: Non-toxic
- Activity [4]: <50%

Structure (SMILES): O=C(/C=C/c1ccc(-n2ccnc2)cc1)c1ccc(OCc2cc(Cl)ccc2Cl)cc1
- MIC [1]: 3.12 µg/mL (≈ 6.94 µM)
- inhibition at 24 h, 10 times MIC [2]: 50%

Structure (SMILES): O=C(/C=C/c1ccc(-n2ccnc2)cc1)c1ccc(OCc2ccc(F)cc2F)cc1
- MIC [1]: 1.56 µg/mL (≈ 3.75 µM)
- Activity (Vero): Non-toxic
- Activity [3]: Non-toxic
- Activity [4]: 71%
- survival at 100 mg/kg/day [5]: 100%
- MST [6]: 30 days
- survival at 100 mg/kg/day [7]: 100%
- MST [8]: 40 days
- inhibition in vivo at 100 mg/kg [9]: 40%

Structure (SMILES): O=C(/C=C/c1ccc(-n2ccnc2)cc1)c1ccc(OCc2cc(F)ccc2F)cc1
- MIC [1]: 3.12 µg/mL (≈ 7.49 µM)
- Activity (Vero): Non-toxic
- Activity [3]: Non-toxic
- Activity [4]: <50%

Structure (SMILES): O=C(/C=C/c1ccc(-n2cncn2)cc1)c1ccc(OCc2cccc(Cl)c2)cc1
- MIC [1]: 0.78 µg/mL (≈ 1.88 µM)
- Activity (Vero): Non-toxic
- Activity [3]: Non-toxic
- Activity [4]: <50%

Structure (SMILES): O=C(/C=C/c1ccc(-n2cncn2)cc1)c1ccc(OCc2ccc(Cl)cc2Cl)cc1
- MIC [1]: > 25 µg/mL

Structure (SMILES): O=C(/C=C/c1ccc(-n2cncn2)cc1)c1ccc(OCc2cc(Cl)ccc2Cl)cc1
- MIC [1]: > 25 µg/mL

Structure (SMILES): O=C(/C=C/c1ccc(-n2cncn2)cc1)c1ccc(OCc2ccc(F)cc2F)cc1
- MIC [1]: 12.5 µg/mL (≈ 29.9 µM)

Structure (SMILES): O=C(/C=C/c1ccc(-n2cncn2)cc1)c1ccc(OCc2cc(F)ccc2F)cc1
- MIC [1]: 3.12 µg/mL (≈ 7.47 µM)
- inhibition at 24 h, 10 times MIC [2]: 50%

Structure (SMILES): O=C(/C=C/c1ccc(-n2ccnc2)cc1)c1ccc(Oc2ccc(C(F)(F)F)cc2[N+](=O)[O-])cc1
- MIC [1]: 12.5 µg/mL (≈ 26.1 µM)

Structure (SMILES): O=C(/C=C/c1ccc(-n2cncn2)cc1)c1ccc(Oc2ccc(C(F)(F)F)cc2[N+](=O)[O-])cc1
- MIC [1]: 12.5 µg/mL (≈ 26 µM)

Structure (SMILES): O=C(/C=C/c1ccc(-n2ccnc2)cc1)c1ccc(-n2ccnc2)cc1
- MIC [1]: > 25 µg/mL

Structure (SMILES): O=C(/C=C/c1ccc(-n2cncn2)cc1)c1ccc(-n2cncn2)cc1
- MIC [1]: > 25 µg/mL

Structure (SMILES): O=C(/C=C/c1ccccc1)c1ccc(OCc2ccc(Cl)cc2Cl)cc1
- MIC [1]: 12.5 µg/mL (≈ 32.6 µM)

Structure (SMILES): NNC(=O)c1ccncc1 [ISONIAZID]
- MIC [1]: 0.025 µg/mL (≈ 0.182 µM)
- Activity (Vero): Non-toxic
- Activity [3]: Non-toxic
- survival at 25 mg/kg/day (Mus musculus): 100%
- MST [10]: 30 days
- survival at 25 mg/kg/day [11]: 100%
- inhibition in vivo at 25 mg/kg [12]: 100%
